# Laboratory results as given in ChEMBL document CHEMBL4138211, “Regio- and stereoselective synthesis of dispirooxindole-pyrrolocarbazole hybrids via 1,3-dipolar cycloaddition reactions: Cytotoxic activity and SAR studies” (Eur J Med Chem, 2018).
# Calls of active or inactive are those of the source. The calls are words filed in the database; no cut-off is given here.
# How the values were obtained:
# MCF7 [1] = experiment: Antiproliferative activity against human MCF7 cells after 48 hrs by MTT assay; format: functional, cell-based
# Method in brief: (§1)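 Cells grown 1×10⁴/well for 48 h to about 75% confluence. Medium then replaced with fresh medium containing serially diluted compounds, followed by a further 48 h. MTT added for 4 h at 37 °C and formazan dissolved in DMSO for 10 min. OD read at 620 nm. IC50 taken from the viability–concentration survival curve. Three independent experiments, each in triplicate.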
# A549 [2] = experiment: Antiproliferative activity against human A549 cells after 48 hrs by MTT assay; format: functional, cell-based; method in brief: as §1
# MCF7 [3] = experiment: Induction of apoptosis in human MCF7 cells assessed as cell shrinkage after 24 hrs by brightfield inverted light microscopic analysis; format: functional, cell-based
# MCF7 [4] = experiment: Induction of apoptosis in human MCF7 cells assessed as membrane blebbing after 24 hrs by brightfield inverted light microscopic analysis; format: functional, cell-based
# MCF7 [5] = experiment: Induction of apoptosis in human MCF7 cells assessed as formation of floating cells after 24 hrs by brightfield inverted light microscopic analysis; format: functional, cell-based
# A549 [6] = experiment: Induction of apoptosis in human A549 cells assessed as cell shrinkage after 24 hrs by brightfield inverted light microscopic analysis; format: functional, cell-based
# A549 [7] = experiment: Induction of apoptosis in human A549 cells assessed as membrane blebbing after 24 hrs by brightfield inverted light microscopic analysis; format: functional, cell-based
# A549 [8] = experiment: Induction of apoptosis in human A549 cells assessed as formation of floating cells after 24 hrs by brightfield inverted light microscopic analysis; format: functional, cell-based
# MCF7 [9] = experiment: Induction of apoptosis in human MCF7 cells assessed as nuclear fragmentation after 24 hrs by DAPI staining-based fluorescence microscopic analysis; format: functional, cell-based
# Method in brief: (§2)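 Cells plated on glass coverslips and treated for 24 h, then fixed. Permeabilised with 0.2% Triton X-100 for 10 min at room temperature. DAPI applied for 3 min under a coverslip. Nuclei inspected by fluorescence microscopy for condensed chromatin and fragmentation, against untreated cells.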
# A549 [10] = experiment: Induction of apoptosis in human A549 cells assessed as nuclear fragmentation after 24 hrs by DAPI staining-based fluorescence microscopic analysis; format: functional, cell-based; method in brief: as §2
# MCF7 [11] = experiment: Induction of apoptosis in human MCF7 cells by acridine orange/ethidium bromide staining-based fluorescence microscopic analysis; format: functional, cell-based
# Method in brief: (§3)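 Treated cells collected and washed in PBS (pH 7.2). Stained with a 1:1 AO/EtBr mixture (each dye […] in water) and held 2 min. Washed twice in PBS and viewed by fluorescence microscopy at 400× with 480 nm excitation. Green intact-membrane cells distinguished from orange/red membrane-damaged cells.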
# MCF7 [12] = experiment: Induction of apoptosis in human MCF7 cells assessed as nuclear condensation by acridine orange/ethidium bromide staining-based fluorescence microscopic analysis; format: functional, cell-based; method in brief: as §3
# MCF7 [13] = experiment: Induction of apoptosis in human MCF7 cells assessed as damaged cell membranes by acridine orange/ethidium bromide staining-based fluorescence microscopic analysis; format: functional; method in brief: as §3
# A549 [14] = experiment: Induction of apoptosis in human A549 cells by acridine orange/ethidium bromide staining-based fluorescence microscopic analysis; format: functional, cell-based; method in brief: as §3
# MCF7 [15] = experiment: Induction of apoptosis in human MCF7 cells assessed as necrotic cells at 5 uM after 6 hrs by Annexin V-FITC/propidium iodide staining based flow cytometry (reference value: 0.0%); format: functional
# Method in brief: (§4)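 Cells at 1×10⁵/mL exposed to 5, 10 or 20 μM (printed as μM/ml) for 6 h, with an untreated control. Harvested, PBS-washed and trypsinised, then spun at 200×g for 10 min. Stained with annexin V-FITC/propidium iodide for 10-15 min at 25 °C. Quadrant analysis gives live, early apoptotic, late apoptotic and necrotic fractions.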
# MCF7 [16] = experiment: Induction of apoptosis in human MCF7 cells assessed as late apoptotic cells at 5 uM after 6 hrs by Annexin V-FITC/propidium iodide staining based flow cytometry (reference value: 0.0%); format: functional; method in brief: as §4
# MCF7 [17] = experiment: Induction of apoptosis in human MCF7 cells assessed as early apoptotic cells at 5 uM after 6 hrs by Annexin V-FITC/propidium iodide staining based flow cytometry (reference value: 0.88%); format: functional; method in brief: as §4
# MCF7 [18] = experiment: Induction of apoptosis in human MCF7 cells assessed as viable cells at 5 uM after 6 hrs by Annexin V-FITC/propidium iodide staining based flow cytometry (reference value: 99.12%); format: functional; details: MCF7, 6 h, read-out: Activity; method in brief: as §4
# MCF7 [19] = experiment: Induction of apoptosis in human MCF7 cells assessed as necrotic cells at 10 uM after 6 hrs by Annexin V-FITC/propidium iodide staining based flow cytometry (reference value: 0.0%); format: functional; method in brief: as §4
# MCF7 [20] = experiment: Induction of apoptosis in human MCF7 cells assessed as late apoptotic cells at 10 uM after 6 hrs by Annexin V-FITC/propidium iodide staining based flow cytometry (reference value: 0.0%); format: functional; method in brief: as §4
# MCF7 [21] = experiment: Induction of apoptosis in human MCF7 cells assessed as early apoptotic cells at 10 uM after 6 hrs by Annexin V-FITC/propidium iodide staining based flow cytometry (reference value: 0.88%); format: functional; method in brief: as §4
# MCF7 [22] = experiment: Induction of apoptosis in human MCF7 cells assessed as viable cells at 10 uM after 6 hrs by Annexin V-FITC/propidium iodide staining based flow cytometry (reference value: 99.12%); format: functional; details: MCF7, 6 h, read-out: Activity; method in brief: as §4
# MCF7 [23] = experiment: Induction of apoptosis in human MCF7 cells assessed as necrotic cells at 20 uM after 6 hrs by Annexin V-FITC/propidium iodide staining based flow cytometry (reference value: 0.0%); format: functional; method in brief: as §4
# MCF7 [24] = experiment: Induction of apoptosis in human MCF7 cells assessed as late apoptotic cells at 20 uM after 6 hrs by Annexin V-FITC/propidium iodide staining based flow cytometry (reference value: 0.0%); format: functional; method in brief: as §4
# MCF7 [25] = experiment: Induction of apoptosis in human MCF7 cells assessed as early apoptotic cells at 20 uM after 6 hrs by Annexin V-FITC/propidium iodide staining based flow cytometry (reference value: 0.88%); format: functional; method in brief: as §4
# MCF7 [26] = experiment: Induction of apoptosis in human MCF7 cells assessed as viable cells at 20 uM after 6 hrs by Annexin V-FITC/propidium iodide staining based flow cytometry (reference value: 99.12%); format: functional; details: MCF7, 6 h, read-out: Activity; method in brief: as §4
# A549 [27] = experiment: Induction of apoptosis in human A549 cells assessed as necrotic cells at 5 uM after 6 hrs by Annexin V-FITC/propidium iodide staining based flow cytometry (reference value: 0.0%); format: functional; method in brief: as §4
# A549 [28] = experiment: Induction of apoptosis in human A549 cells assessed as late apoptotic cells at 5 uM after 6 hrs by Annexin V-FITC/propidium iodide staining based flow cytometry (reference value: 0.0%); format: functional; method in brief: as §4
# A549 [29] = experiment: Induction of apoptosis in human A549 cells assessed as early apoptotic cells at 5 uM after 6 hrs by Annexin V-FITC/propidium iodide staining based flow cytometry (reference value: 0.77%); format: functional; method in brief: as §4
# A549 [30] = experiment: Induction of apoptosis in human A549 cells assessed as viable cells at 5 uM after 6 hrs by Annexin V-FITC/propidium iodide staining based flow cytometry (reference value: 99.23%); format: functional; details: A549, 6 h, read-out: Activity; method in brief: as §4
# A549 [31] = experiment: Induction of apoptosis in human A549 cells assessed as necrotic cells at 10 uM after 6 hrs by Annexin V-FITC/propidium iodide staining based flow cytometry (reference value: 0.0%); format: functional; method in brief: as §4
# A549 [32] = experiment: Induction of apoptosis in human A549 cells assessed as late apoptotic cells at 10 uM after 6 hrs by Annexin V-FITC/propidium iodide staining based flow cytometry (reference value: 0.0%); format: functional; method in brief: as §4
# A549 [33] = experiment: Induction of apoptosis in human A549 cells assessed as early apoptotic cells at 10 uM after 6 hrs by Annexin V-FITC/propidium iodide staining based flow cytometry (reference value: 0.77%); format: functional; method in brief: as §4
# A549 [34] = experiment: Induction of apoptosis in human A549 cells assessed as viable cells at 10 uM after 6 hrs by Annexin V-FITC/propidium iodide staining based flow cytometry (reference value: 99.23%); format: functional; details: A549, 6 h, read-out: Activity; method in brief: as §4
# A549 [35] = experiment: Induction of apoptosis in human A549 cells assessed as necrotic cells at 20 uM after 6 hrs by Annexin V-FITC/propidium iodide staining based flow cytometry (reference value: 0.0%); format: functional; method in brief: as §4
# A549 [36] = experiment: Induction of apoptosis in human A549 cells assessed as late apoptotic cells at 20 uM after 6 hrs by Annexin V-FITC/propidium iodide staining based flow cytometry (reference value: 0.0%); format: functional; method in brief: as §4
# A549 [37] = experiment: Induction of apoptosis in human A549 cells assessed as early apoptotic cells at 20 uM after 6 hrs by Annexin V-FITC/propidium iodide staining based flow cytometry (reference value: 0.77%); format: functional; method in brief: as §4
# A549 [38] = experiment: Induction of apoptosis in human A549 cells assessed as viable cells at 20 uM after 6 hrs by Annexin V-FITC/propidium iodide staining based flow cytometry (reference value: 99.23%); format: functional; details: A549, 6 h, read-out: Activity; method in brief: as §4
# MCF7 [39] = experiment: Induction of apoptosis in human MCF7 cells assessed as increase in early apoptotic cells after 6 hrs by Annexin V-FITC/propidium iodide staining based flow cytometry; format: functional, cell-based; method in brief: as §4
# MCF7 [40] = experiment: Induction of apoptosis in human MCF7 cells assessed as increase in late apoptotic cells after 6 hrs by Annexin V-FITC/propidium iodide staining based flow cytometry; format: functional, cell-based; method in brief: as §4
# A549 [41] = experiment: Induction of apoptosis in human A549 cells assessed as increase in early apoptotic cells after 6 hrs by Annexin V-FITC/propidium iodide staining based flow cytometry; format: functional, cell-based; method in brief: as §4
# A549 [42] = experiment: Induction of apoptosis in human A549 cells assessed as increase in late apoptotic cells after 6 hrs by Annexin V-FITC/propidium iodide staining based flow cytometry; format: functional, cell-based; method in brief: as §4
structure (smiles),measurement,setting,value
O=C1Nc2ccccc2[C@]12N[C@H](c1ccccc1)[C@H](c1cccs1)[C@@]21CCc2c([nH]c3ccc(Cl)cc23)C1=O,Activity,MCF7 [1],Dose-dependent effect
same,IC50,"MCF7 [1]; MCF7, 48 h",13 µM
same,Activity,A549 [2],Dose-dependent effect
same,IC50,"A549 [2]; A549, 48 h",14 µM
same,Activity,MCF7 [3],Dose-dependent effect
same,Activity,MCF7 [4],Dose-dependent effect
same,Activity,MCF7 [5],Dose-dependent effect
same,Activity,A549 [6],Dose-dependent effect
same,Activity,A549 [7],Dose-dependent effect
same,Activity,A549 [8],Dose-dependent effect
same,Activity,MCF7 [9],Active
same,Activity,A549 [10],Active
same,Activity,MCF7 [11],Active
same,Activity,MCF7 [12],Active
same,Activity,MCF7 [13],Active
same,Activity,A549 [14],Active
same,Activity,MCF7 [15],1.81%
same,Activity,MCF7 [16],7.55%
same,Activity,MCF7 [17],8.19%
same,viability at 5 µM,MCF7 [18],82.5%
same,Activity,MCF7 [19],0.98%
same,Activity,MCF7 [20],12.82%
same,Activity,MCF7 [21],23.3%
same,viability at 10 µM,MCF7 [22],62.9%
same,Activity,MCF7 [23],1.12%
same,Activity,MCF7 [24],30.2%
same,Activity,MCF7 [25],33.56%
same,viability at 20 µM,MCF7 [26],35.1%
same,Activity,A549 [27],1.15%
same,Activity,A549 [28],6.7%
same,Activity,A549 [29],28.95%
same,viability at 5 µM,A549 [30],63.2%
same,Activity,A549 [31],2.81%
same,Activity,A549 [32],7.65%
same,Activity,A549 [33],17.35%
same,viability at 10 µM,A549 [34],72.2%
same,Activity,A549 [35],1.85%
same,Activity,A549 [36],28.7%
same,Activity,A549 [37],32.15%
same,viability at 20 µM,A549 [38],37.3%
same,Activity,MCF7 [39],Dose-dependent effect
same,Activity,MCF7 [40],Dose-dependent effect
same,Activity,A549 [41],Dose-dependent effect
same,Activity,A549 [42],Dose-dependent effect
